Results: ChEMBL document CHEMBL3272325, “Structure-activity relationships of dimeric Catharanthus alkaloids. 1. Deacetylvinblastine amide (vindesine) sulfate” (J Med Chem, 1978)
Activity calls are given as the source filed them. No cut-off for these calls is given here.

What was measured:
[1] = Antitumor activity against mouse Gardner lymphosarcoma cell allografted in mouse at 0.2 to 0.3 mg/kg/day, ip; type: functional; conditions: route intraperitoneal
Outline: (§1)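 Ridgeway osteogenic sarcoma and Gardner lymphosarcoma in mice, with sulfate salts given ip daily on days 1-9. Tumor growth inhibition versus controls scored in bands: +++ = 75-100%, ++ = 50-75%, ± = under 25%.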

[2] = Antitumor activity against mouse Ridgeway osteogenic sarcoma cells allografted in mouse at 0.2 to 0.3 mg/kg/day, ip; type: functional; conditions: route intraperitoneal; outline: as §1
[3] = Acute toxicity in ip dosed mouse; type: organism-based; conditions: in vivo
[4] = Toxicity in ip dosed mouse allografted with mouse p388 cells administered from day 1 to day 9; type: organism-based; conditions: in vivo, read-out: MNTD
Outline: (§2)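 P388 ascites implanted ip in mice, 10 animals per group. Sulfate salts given ip either daily on days 1-9 or as a single dose on day 1. Median life span was calculated using all deaths and survivors. Percent increase in life span was taken over untreated controls. The highest nontoxic dose was noted.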

[5] = system: B16; experiment: Antitumor activity against mouse B16 cells allografted in B6D2F1 mouse assessed as increase in life span at 3 mg/kg/day, ip administered on day 5, 9 and 13 measured for 56 days relative to untreated control; type: functional; conditions: route intraperitoneal
Outline: (§3)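 Male B6D2F1 mice implanted ip on day 0 with 0.25 mL of a 20% (w/v) B16 melanoma brei. Alkaloid sulfate salts given ip on days 1, 5, 9 or on days 5, 9, 13, groups of 10, against 30 untreated controls. Read-outs: median survival time with range of individual deaths, and percent increase in life span, with survivors counted on day 56.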

[6] = system: P388; experiment: Antitumor activity against mouse P388 cells allografted in mouse assessed as increase in life span at 0.27 mg/kg/day, ip administered from day 1 to day 9 relative to untreated control; type: functional; conditions: route intraperitoneal; outline: as §2
[7] = system: B16; experiment: Antitumor activity against mouse B16 cells allografted in B6D2F1 mouse assessed as increase in life span at 1.8 mg/kg/day, ip administered on day 1, 5 and 9 measured for 56 days relative to untreated control; type: functional; conditions: route intraperitoneal; outline: as §3
[8] = Antitumor activity against mouse Gardner lymphosarcoma cell allografted in mouse at 0.1 to 0.35 mg/kg/day, ip; type: functional; conditions: route intraperitoneal
Outline: (§4)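 Sulfate salts given ip on days 1-9 against ROS and GLS in mice; tumor growth scored as percent inhibition versus controls (+++ = 75-100%, ++ = 50-75%, ± = under 25%).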

[9] = system: B16; experiment: Antitumor activity against mouse B16 cells allografted in B6D2F1 mouse assessed as increase in life span at 0.648 mg/kg/day, ip administered on day 1, 5 and 9 measured for 56 days relative to untreated control; type: functional; conditions: route intraperitoneal; outline: as §3
[10] = system: B16; experiment: Antitumor activity against mouse B16 cells allografted in B6D2F1 mouse assessed as mean survival time at 1.08 mg/kg/day, ip administered on day 5, 9 and 13 (reference value: 20.0 days); type: functional; conditions: route intraperitoneal; outline: as §3
[11] = system: P388; experiment: Antitumor activity against mouse P388 cells allografted in mouse assessed as survival at 0.4 mg/kg/day administered from day 1 to day 9; type: functional, organism-based
Outline: (§5)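 P388 ascites implanted ip in mice; sulfate salts dosed either daily or as a single dose on day 1, 10 animals per group. Survivors per total were recorded, median life span was calculated using all deaths and survivors, and percent increase of life span was reported.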

[12] = Antitumor activity against mouse P1534(J) cells allografted in mouse assessed as tumor growth inhibition at 0.35 mg/kg/day, ip administered from day 1 to day 9 relative to unreated control; type: functional; conditions: P1534J, route intraperitoneal, read-out: TGI
Outline: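 P1534(J) leukemia implanted subcutaneously in mice; sulfate salts given ip on days 1-9. Read-out is percent inhibition of tumor growth versus untreated controls.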

[13] = system: P388; experiment: Antitumor activity against mouse P388 cells allografted in mouse assessed as increase in life span at 4 mg/kg/day, ip after 1 day; type: functional; conditions: 24 h, route intraperitoneal; outline: as §2
[14] = system: P388; experiment: Antitumor activity against mouse P388 cells allografted in mouse assessed as increase in life span at 0.6 mg/kg/day, ip administered from day 1 to day 9 relative to untreated control; type: functional; conditions: route intraperitoneal; outline: as §2
[15] = system: B16; experiment: Antitumor activity against mouse B16 cells allografted in B6D2F1 mouse assessed as increase in life span at 1.08 mg/kg/day, ip administered on day 5, 9 and 13 measured for 56 days relative to untreated control; type: functional; conditions: route intraperitoneal; outline: as §3
[16] = system: B16; experiment: Antitumor activity against mouse B16 cells allografted in B6D2F1 mouse assessed as increase in life span at 0.389 mg/kg/day, ip administered on day 1, 5 and 9 measured for 56 days relative to untreated control; type: functional; conditions: route intraperitoneal; outline: as §3
[17] = system: B16; experiment: Antitumor activity against mouse B16 cells allografted in B6D2F1 mouse assessed as mean survival time at 1.8 mg/kg/day, ip administered on day 1, 5 and 9 (reference value: 20.0 days); type: functional; conditions: route intraperitoneal; outline: as §3
[18] = system: B16; experiment: Antitumor activity against mouse B16 cells allografted in B6D2F1 mouse assessed as increase in life span at 1.8 mg/kg/day, ip administered on day 5, 9 and 13 measured for 56 days relative to untreated control; type: functional; conditions: route intraperitoneal; outline: as §3
[19] = system: B16; experiment: Antitumor activity against mouse B16 cells allografted in B6D2F1 mouse assessed as mean survival time at 1.08 mg/kg/day, ip administered on day 1, 5 and 9 (reference value: 20.0 days); type: functional; conditions: route intraperitoneal; outline: as §3
[20] = system: B16; experiment: Antitumor activity against mouse B16 cells allografted in B6D2F1 mouse assessed as increase in life span at 3 mg/kg/day, ip administered on day 1, 5 and 9 measured for 56 days relative to untreated control; type: functional; conditions: route intraperitoneal; outline: as §3
[21] = system: P388; experiment: Antitumor activity against mouse P388 cells allografted in mouse assessed as increase in life span at 9 mg/kg/day, ip after 1 day; type: functional; conditions: 24 h, route intraperitoneal; outline: as §2
[22] = system: B16; experiment: Antitumor activity against mouse B16 cells allografted in B6D2F1 mouse assessed as mean survival time at 3 mg/kg/day, ip administered on day 1, 5 and 9 (reference value: 20.0 days); type: functional; conditions: route intraperitoneal; outline: as §3
[23] = Acute toxicity in rat; type: organism-based; conditions: in vivo
[24] = system: P388; experiment: Antitumor activity against mouse P388 cells allografted in mouse assessed as survival at 4 mg/kg/day after 1 day; type: functional, organism-based; outline: as §5
[25] = system: B16; experiment: Antitumor activity against mouse B16 cells allografted in B6D2F1 mouse assessed as increase in life span at 0.389 mg/kg/day, ip administered on day 5, 9 and 13 measured for 56 days relative to untreated control; type: functional; conditions: route intraperitoneal; outline: as §3
[26] = Toxicity in ip dosed mouse allografted with mouse p388 cells after 1 day; type: organism-based; conditions: in vivo, read-out: MNTD; outline: as §2
[27] = system: B16; experiment: Antitumor activity against mouse B16 cells allografted in B6D2F1 mouse assessed as mean survival time at 0.389 mg/kg/day, ip administered on day 1, 5 and 9 (reference value: 20.0 days); type: functional; conditions: route intraperitoneal; outline: as §3
[28] = system: B16; experiment: Antitumor activity against mouse B16 cells allografted in B6D2F1 mouse assessed as mean survival time at 0.648 mg/kg/day, ip administered on day 1, 5 and 9 (reference value: 20.0 days); type: functional; conditions: route intraperitoneal; outline: as §3
[29] = system: B16; experiment: Antitumor activity against mouse B16 cells allografted in B6D2F1 mouse assessed as mean survival time at 0.389 mg/kg/day, ip administered on day 5, 9 and 13 (reference value: 20.0 days); type: functional; conditions: route intraperitoneal; outline: as §3
[30] = Toxicity in ip dosed mouse allografted with mouse P1534(J) cells administered from day 1 to day 9; type: organism-based; conditions: in vivo, read-out: MNTD
Outline: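 P1534(J) leukemia implanted subcutaneously in mice. Sulfate salts given ip daily on days 1-9. Read-out was percent inhibition of tumor growth relative to untreated controls. The highest nontoxic dose was recorded.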

[31] = system: B16; experiment: Antitumor activity against mouse B16 cells allografted in B6D2F1 mouse assessed as mean survival time at 1.8 mg/kg/day, ip administered on day 5, 9 and 13 (reference value: 20.0 days); type: functional; conditions: route intraperitoneal; outline: as §3
[32] = system: P388; experiment: Antitumor activity against mouse P388 cells allografted in mouse assessed as increase in life span at 2.7 mg/kg/day, ip after 1 day; type: functional; conditions: 24 h, route intraperitoneal; outline: as §2
[33] = system: P388; experiment: Antitumor activity against mouse P388 cells allografted in mouse assessed as increase in life span at 0.4 mg/kg/day, ip administered from day 1 to day 9 relative to untreated control; type: functional; conditions: route intraperitoneal; outline: as §2
[34] = system: B16; experiment: Antitumor activity against mouse B16 cells allografted in B6D2F1 mouse assessed as mean survival time at 3 mg/kg/day, ip administered on day 5, 9 and 13 (reference value: 20.0 days); type: functional; conditions: route intraperitoneal; outline: as §3
[35] = system: P388; experiment: Antitumor activity against mouse P388 cells allografted in mouse assessed as increase in life span at 0.9 mg/kg/day, ip administered from day 1 to day 9 relative to untreated control; type: functional; conditions: route intraperitoneal; outline: as §2
[36] = system: B16; experiment: Antitumor activity against mouse B16 cells allografted in B6D2F1 mouse assessed as increase in life span at 0.648 mg/kg/day, ip administered on day 5, 9 and 13 measured for 56 days relative to untreated control; type: functional; conditions: route intraperitoneal; outline: as §3
[37] = Antitumor activity against mouse Ridgeway osteogenic sarcoma cells allografted in mouse at 0.1 to 0.35 mg/kg/day, ip; type: functional; conditions: route intraperitoneal; outline: as §4
[38] = system: B16; experiment: Antitumor activity against mouse B16 cells allografted in B6D2F1 mouse assessed as mean survival time at 0.648 mg/kg/day, ip administered on day 5, 9 and 13 (reference value: 20.0 days); type: functional; conditions: route intraperitoneal; outline: as §3
[39] = system: P388; experiment: Antitumor activity against mouse P388 cells allografted in mouse assessed as increase in life span at 6 mg/kg/day, ip after 1 day; type: functional; conditions: 24 h, route intraperitoneal; outline: as §2
[40] = system: B16; experiment: Antitumor activity against mouse B16 cells allografted in B6D2F1 mouse assessed as increase in life span at 1.08 mg/kg/day, ip administered on day 1, 5 and 9 measured for 56 days relative to untreated control; type: functional; conditions: route intraperitoneal; outline: as §3
[41] = system: P388; experiment: Antitumor activity against mouse P388 cells allografted in mouse assessed as survival at 2.7 mg/kg/day after 1 day; type: functional, organism-based; outline: as §5

Compound `CC[C@]1(O)C[C@H]2CN(CCc3c([nH]c4ccccc34)[C@@](C(=O)OC)(c3cc4c(cc3OC)N(C)[C@H]3[C@@](O)(C(=O)NN)[C@H](O)[C@]5(CC)C=CCN6CC[C@]43[C@@H]65)C2)C1` has a TGI [1] of 75% and a TGI [2] of 75%.
`CC[C@]1(O)C[C@@H]2CN(CCc3c([nH]c4ccccc34)[C@@](C(=O)OC)(c3cc4c(cc3OC)N(C)[C@H]3[C@@](O)(C(=O)OC)[C@H](OC(C)=O)[C@]5(CC)C=CCN6CC[C@]43[C@@H]65)C2)C1.O=S(=O)(O)O` [VINBLASTINE SULFATE] gave an LD50 [3] of 10 mg/kg, an MTD [4] of 0.9 mg/kg/day and an ILS at 3 mg/kg/day [5] of 62%. The ILS at 0.27 mg/kg/day [6] was 131%, the ILS at 1.8 mg/kg/day [7] was 92% and the TGI [8] was <25%. For the same compound, the ILS at 0.648 mg/kg/day [9] was 68%, the MST [10] was 27.5 days and the Activity [11] was “inactive”. For the same compound, the inhibition in vivo at 0.35 mg/kg/day [12] was 54%, the ILS at 4 mg/kg/day [13] was 95% and the ILS at 0.6 mg/kg/day [14] was > 263%. The ILS at 1.08 mg/kg/day [15] was 39%, the ILS at 0.389 mg/kg/day [16] was 60% and the MST [17] was 38.5 days. For the same compound, the ILS at 1.8 mg/kg/day [18] was 25%, the MST [19] was 35.5 days and the ILS at 3 mg/kg/day [20] was 102%. The ILS at 9 mg/kg/day [21] was 127%, the MST [22] was 40.5 days and the LD50 [23] was 2.9 mg/kg. The Activity [24] was “inactive”, the ILS at 0.389 mg/kg/day [25] was 12% and the MTD at 24 h [26] was 9 mg/kg/day. It also gave an MST [27] of 32 days, an MST [28] of 33.5 days and an MST [29] of 22.5 days. For the same compound, the MTD [30] was 0.35 mg/kg/day, the MST [31] was 25 days and the ILS at 2.7 mg/kg/day [32] was 81%. It also gave an ILS at 0.4 mg/kg/day [33] of 72%, an MST [34] of 32.5 days and an ILS at 0.9 mg/kg/day [35] of 109%. For the same compound, the ILS at 0.648 mg/kg/day [36] was 40%, the TGI [37] was <25% and the MST [38] was 28 days. For the same compound, the ILS at 6 mg/kg/day [39] was 109%, the ILS at 1.08 mg/kg/day [40] was 78% and the Activity [41] was “inactive”.
